MIC, IC50 and Activity data for 24 compounds are collected here from ChEMBL document CHEMBL1143287, “Quinazolin-2-ylamino-quinazolin-4-ols as novel non-nucleoside inhibitors of bacterial DNA polymerase III” (Bioorg Med Chem Lett, 2009).

Converted amounts (≈) assume the structure as drawn. The source made the active and inactive calls.

Assay [1] concerns Staphylococcus aureus. Description: Antibacterial activity against Staphylococcus aureus ATCC 29213 by broth microdilution assay in presence of 50% human serum. It is filed as functional. For orientation: In broth dilution the organism is exposed to a series of concentrations in liquid medium.
Assay [2] is described as follows: Inhibition of mammalian DNA polymerase […] delta.
Assay [3] is described as follows: (§1) Inhibition of Streptococcus pyogenes DNA polymerase 3. The essentials: (§2)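 S. pyogenes DNA polymerase III holoenzyme system reconstituted in 96- or 384-well format; inhibition read as prevention of duplex DNA formation, detected by fluorescence.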
Another assay relates to Streptococcus pneumoniae. Put plainly: Antibacterial activity against Streptococcus pneumoniae ATCC 49619 by broth microdilution assay. It is filed as functional.
Assay [4] deals with Staphylococcus aureus. Description: Antibacterial activity against Staphylococcus aureus ATCC 29213 by broth microdilution assay. Format: functional.
The test system of the next assay is Streptococcus pyogenes. The assay is described as §1. The essentials: as §2
Assay [5] has as its system Staphylococcus aureus. Put plainly: Antibacterial activity against Staphylococcus aureus infected in mouse assessed as protection against bacterial infection at 25 mg/kg, ip administered as single dose measured 1 hr postinjection. Format: functional. Particulars: route intraperitoneal.

As usually defined, the MIC is the smallest concentration in the dilution series that meets the test's criterion for growth inhibition. One may read the IC50 as the concentration that inhibits the measured activity by half. A lower IC50 goes with greater potency. For the compound `CNc1ccc2c(O)nc(Nc3nc(C)c4cc(OC)ccc4n3)nc2c1`, in the assay with Staphylococcus aureus [1], the MIC was determined as 1 µg/mL. The IC50 in assay [2] turned out to be 200 nM; in assay [3] it was 500 nM.

Turning to `COc1ccc2nc(Nc3nc(O)c4c(Cl)cccc4n3)nc(C)c2c1`, in the assay on Staphylococcus aureus [1], the MIC was 1 µg/mL. Further, the IC50 in assay [2] was 900 nM; in assay [3], 560 nM.

As to `COc1ccc2nc(Nc3nc(O)c4ccc(N)cc4n3)nc(C)c2c1`, in the assay on Staphylococcus aureus [1], the MIC was found to be 1 µg/mL. Besides, the IC50 in assay [2] was determined as 4900 nM; in assay [3], 4700 nM.

For `COc1ccc2nc(Nc3nc(O)c4ccc(NC(C)=O)cc4n3)nc(C)c2c1`, the IC50 in assay [2] was found to be 5000 nM; in assay [3], 5500 nM.

`COc1ccc2nc(Nc3nc(O)c4c(C)cccc4n3)nc(C)c2c1`: the MIC in the assay on Staphylococcus aureus [1] amounted to 2 µg/mL. The IC50 in assay [2] was 1200 nM; in assay [3], 700 nM.

In the case of `COc1ccc2nc(Nc3nc(O)c4cccc(OC)c4n3)nc(C)c2c1`, in the assay on Staphylococcus aureus [1], the MIC amounted to 2 µg/mL. Besides, in assay [2], the outcome was inactive. Also, the 50% inhibitory concentration (IC50) in assay [3] is above 100000 nM.

As to `COc1cc2nc(Nc3nc(O)c4ccccc4n3)nc(C)c2cc1OC`, the MIC against Streptococcus pneumoniae came to 1 µg/mL (≈ 2.75 µM); in the assay with Staphylococcus aureus [4], 4 µg/mL (≈ 11 µM). For the same compound, in assay [3], it took 2000 nM to reach half-maximal inhibition (IC50).

As for `CCNc1ccc2c(O)nc(Nc3nc(C)c4cc(OC)ccc4n3)nc2c1`, the MIC in the assay with Staphylococcus aureus [1] worked out at 1 µg/mL. Also, the IC50 in assay [2] and in assay [3] was 400 nM in each case.

`COc1ccc2nc(Nc3nc(O)c4ccc(Cl)cc4n3)nc(C)c2c1`: the outcome (in the assay on Staphylococcus aureus [1]; in assay [2]) was inactive. This compound had an IC50 in assay [3] above 100000 nM.

For the compound `Cc1ccc2nc(Nc3nc(O)c4ccccc4n3)nc(C)c2c1`, the MIC with Streptococcus pneumoniae was found to be 16 µg/mL (≈ 50.4 µM); against Staphylococcus aureus [4] it was 32 µg/mL (≈ 101 µM). Also, in assay [3], the IC50 came out at 209000 nM.

As to `COc1ccc2c(O)nc(Nc3nc(C)c4cc(OC)ccc4n3)nc2c1`, the MIC with Staphylococcus aureus [1] was found to be 2 µg/mL. The IC50 in assay [2] came to 1800 nM; in assay [3], 3800 nM.

For `COc1cc2nc(N(C)c3nc(OC)c4ccccc4n3)nc(C)c2cc1OC`, the result in the assay with Streptococcus pyogenes was inactive.

Take `COc1cccc2c(C)nc(Nc3nc(O)c4ccccc4n3)nc12`: the MIC is 0.25 µg/mL (≈ 0.75 µM) in the assay on Streptococcus pneumoniae and 0.5 µg/mL (≈ 1.5 µM) in the assay with Staphylococcus aureus [4]. The same compound displayed an IC50 in assay [3] of 3100 nM.

On to `COc1ccc2nc(Nc3nc(O)c4ccc(N(C)C)cc4n3)nc(C)c2c1`, for which the MIC with Staphylococcus aureus [1] was found to be 2 µg/mL. The IC50 in assay [2] and in assay [3] was 400 nM each time.

`Cc1cc2nc(Nc3nc(O)c4ccccc4n3)nc(C)c2cc1C`: the MIC was 1 µg/mL (≈ 3.02 µM) against Streptococcus pneumoniae and above 64 µg/mL in the assay on Staphylococcus aureus [4]. The IC50 in assay [3] is 27100 nM.

Turning to `COc1ccc2nc(Nc3nc(O)c4ccc([N+](=O)[O-])cc4n3)nc(C)c2c1`, the MIC in the assay with Staphylococcus aureus [1] worked out at 64 µg/mL. Also, the IC50 in assay [2] was 400 nM; in assay [3], above 100000 nM.

Regarding `COc1ccc2nc(Nc3nc(O)c4ccc(F)cc4n3)nc(C)c2c1`, the MIC in the assay with Staphylococcus aureus [1] worked out at 64 µg/mL. The results for the IC50 in assay [2] and in assay [3] were 1900 nM and 77800 nM, respectively.

For `COc1ccc2c(C)nc(Nc3nc(O)c4ccccc4n3)nc2c1`, the MIC in the assay with Streptococcus pneumoniae and against Staphylococcus aureus [4] was 32 µg/mL (≈ 96 µM) throughout. The compound further yielded an IC50 in assay [3] of 70000 nM.

In the case of `COc1cc2nc(Nc3nc(OC)c4ccccc4n3)nc(C)c2cc1OC`, in the assay with Streptococcus pyogenes, the result was inactive.

In the case of `COc1ccc2nc(Nc3nc(O)c4cc([N+](=O)[O-])ccc4n3)nc(C)c2c1`, the results for the IC50 in assay [2] and in assay [3] were 14900 nM and 8700 nM, respectively.

Regarding `COc1ccc2nc(Nc3nc(O)c4cc(C)ccc4n3)nc(C)c2c1`, the MIC in the assay with Staphylococcus aureus [1] worked out at 2 µg/mL. Moreover, the IC50 was 1700 nM in assay [2] and 2800 nM in assay [3].

With `COc1ccc2nc(Nc3nc(O)c4ccc(C)cc4n3)nc(C)c2c1`, the Activity in the assay on Staphylococcus aureus [5] is given as 50%. Besides, the MIC in the assay with Staphylococcus aureus [1] is 1 µg/mL. The IC50 in assay [2] was 2000 nM; in assay [3] it was 3700 nM.

Turning to `COc1ccc2nc(Nc3nc(O)c4ccccc4n3)nc(C)c2c1`, the MIC was found to be 0.25 µg/mL (≈ 0.75 µM) in the assay with Streptococcus pneumoniae and 0.5 µg/mL (≈ 1.5 µM) in the assay on Staphylococcus aureus [4]. In assay [3], half-maximal inhibition (IC50) was put at 4800 nM.

In the case of `COc1ccc2nc(Nc3nc(O)c4c(OC)cccc4n3)nc(C)c2c1`, the MIC in the assay with Staphylococcus aureus [1] was found to be 2 µg/mL. The IC50 in assay [2] is 1000 nM; in assay [3], 600 nM.
